We go through 37 sequences from the array DNA melting data of Ke et al. (doi:10.1101/2024.01.08.574731).

A short description of series [1]: melting temperature; fluorescence melt of hairpins on a sequencing array, two-state fit, raised by 9.35 °C to match UV melts. The settings on record: sodium 0.088 M. The procedure, abridged: (§1)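 In 50 mM Na-HEPES pH 8.0 containing 25 mM NaCl, hairpins from the library on a sequenced MiSeq flow cell were imaged for Cy3 fluorescence at 2.5 °C steps up to 60 °C, with Cy3 and quencher oligos annealed. After normalisation to pre-quench Cy3 and to control constructs, two-state fits with bootstrapping gave melting temperature and folding enthalpy. Four replicates were combined by inverse-variance weighting, and fitted temperatures were shifted up by 9.35 °C to match UV melts.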

Series [2] can be described thus: folding enthalpy; higher = less favourable; fluorescence melt of hairpins on a sequencing array, two-state fit. The settings on record: sodium 0.088 M. Summed up: as §1

Take GGATCGTCGAAAGACTCC (((..(((....)))))): the Tm in series [1] was 28.9 °C. The folding enthalpy in series [2] is -11.8 kcal/mol.

GGATCTCGAAAGAGGTCC (((.(((....))).))): in series [1], the Tm was determined as 57.3 °C. Moreover, the folding enthalpy in series [2] is -41.4 kcal/mol.

With GGATCTCGAAAGAGTTCC (((.(((....))).))), the Tm in series [1] worked out at 46.1 °C. In series [2], the folding enthalpy is -27.5 kcal/mol.

Consider GGATCTGGAAACGGATCC (((((.(....).))))), for which the Tm in series [1] stood at 51.6 °C. Moreover, in series [2], the folding enthalpy was -38.4 kcal/mol.

For the sequence GGATGACGAAAGTCTCC (((.(((....)))))), the Tm in series [1] worked out at 48.6 °C. In addition, in series [2], the folding enthalpy is -20 kcal/mol.

Turning to GGATGAGAAATCATCC ((((((....)))))), the Tm in series [1] came to 52.9 °C. Besides, the folding enthalpy in series [2] is -42.4 kcal/mol.

For GGATGCCCGAAAGGGTCC (((..(((....)))))), in series [1], the Tm turned out to be 33.2 °C. Besides, in series [2], the folding enthalpy is -11 kcal/mol.

On to GGATGCGAAAGCACCTCC ((((((....)))..))), for which the Tm in series [1] came to 54.6 °C. Further, in series [2], the folding enthalpy was -14.4 kcal/mol.

On to GGATGCGAAAGCACTTCC ((((((....)))..))), for which the Tm in series [1] amounted to 42.2 °C. For the same sequence, in series [2], the folding enthalpy was -17.4 kcal/mol.

As to GGATGCGAAAGCAGTCC ((((((....))).))), the Tm in series [1] came out at 52.4 °C. The folding enthalpy in series [2] is -22.3 kcal/mol.

Regarding GGATGGGCGAAAGCCTCC (((..(((....)))))), the Tm in series [1] turned out to be 36.9 °C. For the same sequence, the folding enthalpy in series [2] was -11.3 kcal/mol.

For GGATGGGGAAACCCATTC (.(((((....))))).), in series [1], the Tm was found to be 47.5 °C. In addition, the folding enthalpy in series [2] is -22 kcal/mol.

Take GGATGTGGAAACACACCC ((.((((....)))).)): in series [1], the Tm was 44.3 °C. In series [2], the folding enthalpy was -27 kcal/mol.

On to GGATTACCGAAAGGTTCC (((..(((....)))))), for which the Tm in series [1] stood at 30.8 °C. Besides, in series [2], the folding enthalpy was -13.5 kcal/mol.

Turning to GGATTACGAAAGTAGTCC (((.(((....))).))), the Tm in series [1] is 50.9 °C. Further, in series [2], the folding enthalpy was -37.5 kcal/mol.

As for GGATTAGGAAACTAACCC ((.((((....)))).)), the Tm in series [1] stood at 30.1 °C. Moreover, the folding enthalpy in series [2] is -17.3 kcal/mol.

For GGATTCCGAAAGGAGTCC (((.(((....))).))), in series [1], the Tm turned out to be 55.6 °C. Also, the folding enthalpy in series [2] was -41.6 kcal/mol.

Regarding GGATTCGAAAGAATATCC ((((((....)))..))), in series [1], the Tm came to 30.3 °C. Moreover, in series [2], the folding enthalpy is -9.96 kcal/mol.

With GGATTCGAAAGAATCC ((((((....)))))), the Tm in series [1] worked out at 62.9 °C. Moreover, the folding enthalpy in series [2] is -37.9 kcal/mol.

As for GGATTCGAAAGAATTCC ((((((....))).))), in series [1], the Tm stood at 42.6 °C. Moreover, in series [2], the folding enthalpy was -20.4 kcal/mol.

In the case of GGATTCGGAAACGAACCC ((.((((....)))).)), in series [1], the Tm is 45.6 °C. For the same sequence, the folding enthalpy in series [2] was -25.6 kcal/mol.

On to GGATTCGGAAACGAATCC (((((((....))))))), for which, in series [1], the Tm worked out at 67.1 °C. Besides, in series [2], the folding enthalpy is -35.8 kcal/mol.

With GGATTCGGAAACGAGTCC (((.(((....))).))), the Tm in series [1] turned out to be 51.1 °C. In addition, the folding enthalpy in series [2] was -35.7 kcal/mol.

Regarding GGATTTCGAAAGAATTCC (((.(((....))).))), the Tm in series [1] turned out to be 42 °C. The folding enthalpy in series [2] was -31.1 kcal/mol.

For GGATTTGCGAAAGCATCC (((..(((....)))))), in series [1], the Tm came out at 38.9 °C. Further, the folding enthalpy in series [2] was -16.4 kcal/mol.

For the sequence GGCAAAGGAAACTCTGCC ((((.((....)).)))), in series [1], the Tm turned out to be 36.2 °C. Moreover, the folding enthalpy in series [2] was -32.1 kcal/mol.

On to GGCAACCGAAAGGTGCC (((.(((....)))))), for which the Tm in series [1] amounted to 66.4 °C. Also, the folding enthalpy in series [2] was -33.6 kcal/mol.

Consider GGCAACGAAAGTTAGCC ((((((....))).))), for which the Tm in series [1] was 53.9 °C. In series [2], the folding enthalpy is -37.5 kcal/mol.

As for GGCAACGAAAGTTCAGCC ((((((....)))..))), in series [1], the Tm was found to be 41.1 °C. Besides, the folding enthalpy in series [2] was -24.4 kcal/mol.

Turning to GGCAACGAAAGTTCCGCC ((((((....)))..))), the Tm in series [1] came out at 48.4 °C. Moreover, in series [2], the folding enthalpy is -21.4 kcal/mol.

In the case of GGCAACGAAAGTTTCGCC ((((((....)))..))), in series [1], the Tm stood at 41.8 °C. Further, the folding enthalpy in series [2] is -19 kcal/mol.

GGCAACGAAAGTTTGCC ((((((....))).))): the Tm in series [1] was 56.4 °C. Also, the folding enthalpy in series [2] was -45.8 kcal/mol.

For the sequence GGCAACGGAAACGCTGCC ((((.((....)).)))), in series [1], the Tm was found to be 53.6 °C. For the same sequence, in series [2], the folding enthalpy was -41.8 kcal/mol.

As to GGCAACGGAAACGTCACC ((..(((....)))..)), the Tm in series [1] amounted to 26 °C. For the same sequence, the folding enthalpy in series [2] is -13.9 kcal/mol.

On to GGCAACGGAAACGTTACC ((.((((....)))).)), for which the Tm in series [1] is 45.1 °C. For the same sequence, the folding enthalpy in series [2] was -29.8 kcal/mol.

On to GGCAATCGAAAGATGGCC (((.(((....))).))), for which the Tm in series [1] was found to be 57.8 °C. In addition, in series [2], the folding enthalpy is -41.9 kcal/mol.

Consider GGCAATGGAAACATTGCC (((((((....))))))), for which the Tm in series [1] was determined as 67 °C. In addition, the folding enthalpy in series [2] was -42.1 kcal/mol.
